Laboratory results from ChEMBL document CHEMBL1127381, “Synthesis and 5-lipoxygenase inhibitory activities of some novel 2-substituted 5-benzofuran hydroxamic acids” (J Med Chem, 1994).

What was measured:
[1] = target: T1, Polyunsaturated fatty acid 5-lipoxygenase (Mus musculus) (UniProt P48999); assay: In vivo inhibition of 5-lipoxygenase (LTC4) in the mouse zymosan peritonitis assay at an oral dose of 30 mg/Kg; format: functional, organism-based
T1 sequence (whole entry): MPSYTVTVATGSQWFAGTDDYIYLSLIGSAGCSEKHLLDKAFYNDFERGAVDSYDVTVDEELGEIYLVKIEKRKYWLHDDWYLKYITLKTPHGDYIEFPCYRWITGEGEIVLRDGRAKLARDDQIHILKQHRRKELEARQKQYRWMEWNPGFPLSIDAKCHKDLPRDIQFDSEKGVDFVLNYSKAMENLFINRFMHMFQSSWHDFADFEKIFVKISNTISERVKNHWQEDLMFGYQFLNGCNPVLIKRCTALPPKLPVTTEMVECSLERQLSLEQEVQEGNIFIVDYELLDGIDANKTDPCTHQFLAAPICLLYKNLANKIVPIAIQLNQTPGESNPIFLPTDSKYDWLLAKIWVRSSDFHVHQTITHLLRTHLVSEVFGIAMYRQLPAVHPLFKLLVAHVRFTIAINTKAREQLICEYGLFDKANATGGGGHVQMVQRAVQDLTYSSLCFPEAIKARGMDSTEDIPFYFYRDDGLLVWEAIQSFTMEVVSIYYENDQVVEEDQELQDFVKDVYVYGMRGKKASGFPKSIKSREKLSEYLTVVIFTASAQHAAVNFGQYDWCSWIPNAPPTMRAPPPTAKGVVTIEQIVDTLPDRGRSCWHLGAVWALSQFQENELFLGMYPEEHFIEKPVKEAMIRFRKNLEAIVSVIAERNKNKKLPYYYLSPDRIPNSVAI
In short: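 Male CD-1 mice (18–25 g) given compound orally in PEG 200. Zymosan-A (3 mg in 0.9% saline) injected ip 1 h later. Mice killed 15 min after zymosan; peritoneum lavaged with 10 μM indomethacin. Fluid extracted in cold 95% ethanol and dried. LTC4 measured by [3H]RIA on 1:20 dilution. Values are mean percent inhibition per animal ± SEM.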

[2] = target: T2, Polyunsaturated fatty acid 5-lipoxygenase (Rattus norvegicus, UniProt P12527); assay: In vitro inhibition of 5-lipoxygenase (5-HETE) derived from the 9000xg supernatant of RBL broken cell assay; format: cell-based
T2 sequence (P12527 whole entry): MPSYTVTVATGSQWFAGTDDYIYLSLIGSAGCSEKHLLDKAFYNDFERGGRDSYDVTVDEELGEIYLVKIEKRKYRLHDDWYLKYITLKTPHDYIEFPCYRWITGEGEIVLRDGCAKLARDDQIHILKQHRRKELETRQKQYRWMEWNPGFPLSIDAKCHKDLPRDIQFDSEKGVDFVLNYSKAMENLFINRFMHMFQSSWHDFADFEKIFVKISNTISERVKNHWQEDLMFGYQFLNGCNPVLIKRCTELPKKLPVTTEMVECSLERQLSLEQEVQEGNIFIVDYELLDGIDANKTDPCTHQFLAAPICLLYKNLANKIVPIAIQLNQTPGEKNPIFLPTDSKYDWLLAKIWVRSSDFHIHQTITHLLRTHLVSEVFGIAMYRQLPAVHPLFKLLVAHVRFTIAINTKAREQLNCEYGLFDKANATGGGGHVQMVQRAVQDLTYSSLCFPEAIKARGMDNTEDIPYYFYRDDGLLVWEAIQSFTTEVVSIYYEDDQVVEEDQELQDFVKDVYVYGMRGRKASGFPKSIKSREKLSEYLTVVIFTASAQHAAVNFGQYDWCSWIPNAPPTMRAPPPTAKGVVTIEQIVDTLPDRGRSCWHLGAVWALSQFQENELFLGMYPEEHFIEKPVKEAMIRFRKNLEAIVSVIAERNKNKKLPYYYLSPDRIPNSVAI
In short: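 RBL-1 cells grown in suspension, washed, suspended at 5 × 10^7 cells/mL in NaHPO4/CaCl2 buffer, homogenized at 0 °C, spun 9000g for 50 min. Supernatant preincubated with compound 5 min at 37 °C, then [14C]arachidonic acid added and incubated 20 min at 37 °C. Reaction stopped with 2 N formic acid. 5-HETE formation measured radiometrically.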

Compound	inhibition [1] [%]	IC50 [2] [nM]	ED50 [1] [mg/kg]
CCCCc1cc2cc(C(C)N(O)C(C)=O)ccc2o1 (configuration not stated)	41.4	50	
COC(=O)CCCC(=O)N(O)C(C)c1ccc2oc(-c3ccccc3)cc2c1 (configuration not stated)		60	
COc1cc(-c2cc3cc(C(C)N(O)C(N)=O)ccc3o2)cc(OC)c1OC (configuration not stated)		50	17.5
COc1cc(-c2cc3cc(C(C)N(O)C(C)=O)ccc3o2)cc(OC)c1OC (configuration not stated)	42.1	310	
CCCCc1cc2cc(C(C)N(O)C(=O)CCCC(=O)OC)ccc2o1 (configuration not stated)	28.6	50	
CC(=O)N(O)C(C)c1ccc(OCCc2ccccc2)cc1 (configuration not stated)		410	
COC(=O)CCCC(=O)N(O)C(C)c1ccc2oc(-c3cc(OC)c(OC)c(OC)c3)cc2c1 (configuration not stated)	42.1	40	
CC(c1cc2ccccc2s1)N(O)C(N)=O (configuration not stated)			2.71
CCCCCCCCCCc1cc2cc(C(C)N(O)C(=O)CCCC(=O)OC)ccc2o1 (configuration not stated)	37.3	150	
COc1ccc(C(=O)N(O)C(C)c2ccc3oc(-c4ccccc4)cc3c2)cc1OC (configuration not stated)		200	
COc1ccc2cc(-c3cc4cc(C(C)N(O)C(C)=O)ccc4o3)ccc2c1 (configuration not stated)	25.6	120	
CCCCCCCCCCc1cc2cc(C(C)N(O)C(C)=O)ccc2o1 (configuration not stated)	19.5	410	
COc1cccc(OC)c1C(=O)N(O)C(C)c1ccc2oc(-c3ccccc3)cc2c1 (configuration not stated)		3000	

Second part, the compound after the results:

inhibition [1] [%]	IC50 [2] [nM]	ED50 [1] [mg/kg]	Compound
32.9	40		CC(c1ccc2oc(-c3ccccc3)cc2c1)N(O)C(=O)c1ccco1 (configuration not stated)
46.2			CC(c1ccc2oc(-c3ccccc3)cc2c1)N(O)C(=O)c1ccccc1 (configuration not stated)
	410	10.3	CC(c1ccc2oc(-c3ccccc3)cc2c1)N(O)C(N)=O (configuration not stated)
	490	22.1	CC(=O)N(O)C(C)c1ccc2oc(-c3ccccc3)cc2c1 (configuration not stated)
29.1	250		CC(c1ccc2oc(-c3ccccc3)cc2c1)N(O)C(=O)c1cccs1 (configuration not stated)
	700	27.5	CC(c1ccc2oc(-c3ccccc3)cc2c1)N(O)C(=O)CO (configuration not stated)
	50		CCOC(=O)CCC(=O)N(O)C(C)c1ccc2oc(-c3ccccc3)cc2c1 (configuration not stated)
18.9	160		CC(=O)OCC(=O)N(O)C(C)c1ccc2oc(-c3ccccc3)cc2c1 (configuration not stated)
	160	18.6	COCC(=O)N(O)C(C)c1ccc2oc(-c3ccccc3)cc2c1 (configuration not stated)
